This note sets out measurements from ChEMBL document CHEMBL4184339, “NMR Biochemical Assay for Oxidosqualene Cyclase: Evaluation of Inhibitor Activities on Trypanosoma cruzi and Human Enzymes” (J Med Chem, 2018).

For assay [1], the system named is Trypanosoma cruzi. Description: Parasiticidal activity against amastigote stage of Trypanosoma cruzi Tulahuen infected in mouse brain fibroblast assessed as time duration of effect at 9.6 microM preincubated for 5 days followed by another 10 days incubation with fresh compound. In kind it is functional.
The test system of assay [2] is Trypanosoma cruzi. Description: Parasiticidal activity against amastigote stage of Trypanosoma cruzi Tulahuen infected in mouse brain fibroblast assessed as time duration of effect at 19.2 microM preincubated for 5 days followed by another 10 days incubation with fresh compound. In kind it is functional.
Assay [3] is described as follows: Inhibition of Trypanosoma cruzi strain CL Brener C-terminal His6-tagged OSC expressed in Pichia pastoris GS115 using 2,3-oxidosqualene as substrate after 20 mins by 1H NMR method. In short, it runs like this:
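T. cruzi OSC was expressed in Pichia pastoris GS115, first grown in BMGY ([…]glycerol) at 30 °C for 3 days and then induced in BMMY (1% methanol) at 25 °C for 2 days. Cells were homogenized in Tris-HCl pH 7.5 with 250 mM NaCl. Purification buffers contained 0.2% Triton X-100 or 0.2–1.2% β-octylglucoside. The substrate, 2,3-oxidosqualene, was in 10 mM sodium phosphate buffer with varied inhibitor. Reactions started with 19 nM enzyme (final) and ran at 37 °C for 20 min. Lanosterol was quantified by 1H NMR with factor analysis, and IC50 was taken from a fit of the first-factor score.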

The target in another assay is T1, Lanosterol synthase (Homo sapiens, UniProt P48449).
T1 sequence (P48449 whole entry): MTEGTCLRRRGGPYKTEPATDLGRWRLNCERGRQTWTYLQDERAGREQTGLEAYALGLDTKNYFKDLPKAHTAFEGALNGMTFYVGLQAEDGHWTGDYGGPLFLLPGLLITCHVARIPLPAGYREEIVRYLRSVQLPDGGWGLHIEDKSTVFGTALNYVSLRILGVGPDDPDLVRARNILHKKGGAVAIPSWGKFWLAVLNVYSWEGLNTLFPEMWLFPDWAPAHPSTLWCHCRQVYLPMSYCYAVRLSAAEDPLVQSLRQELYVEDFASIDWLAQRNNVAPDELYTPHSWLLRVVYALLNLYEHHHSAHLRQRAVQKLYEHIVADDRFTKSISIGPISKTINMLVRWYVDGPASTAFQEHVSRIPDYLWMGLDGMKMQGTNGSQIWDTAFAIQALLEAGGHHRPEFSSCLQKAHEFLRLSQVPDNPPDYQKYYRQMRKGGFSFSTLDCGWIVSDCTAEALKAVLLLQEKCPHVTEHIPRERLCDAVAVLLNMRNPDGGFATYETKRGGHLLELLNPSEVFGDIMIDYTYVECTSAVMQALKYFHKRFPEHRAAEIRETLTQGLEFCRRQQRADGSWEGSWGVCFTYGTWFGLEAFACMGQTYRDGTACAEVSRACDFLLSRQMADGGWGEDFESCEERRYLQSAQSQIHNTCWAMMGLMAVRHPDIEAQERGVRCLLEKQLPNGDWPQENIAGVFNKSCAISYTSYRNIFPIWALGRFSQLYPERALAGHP
Description: Inhibition of human C-terminal His6-tagged OSC expressed in Pichia pastoris GS115 using 2,3-oxidosqualene as substrate after 90 mins by 1H NMR method. In short, it runs like this:
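Human OSC was expressed in Pichia pastoris GS115 using BMGY at 30 °C for 3 days, then BMMY methanol induction at 25 °C for 2 days. Purification included a Superdex 200 step, with buffers containing 0.2% Triton X-100 or 0.2–0.8% β-octylglucoside. Product was measured by NMR with factor analysis, and IC50 was fitted from the first-factor score.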

A short description of assay [4]: Selectivity ratio of IC50 for human C-terminal His6-tagged OSC to IC50 for Trypanosoma cruzi strain CL Brener C-terminal His6-tagged OSC.
Assay [5] deals with Trypanosoma cruzi. Description: Antiparasitic activity against epimastigote stage of Trypanosoma cruzi Tulahuen assessed as inhibition of parasite proliferation after 48 hrs by Alamar Blue assay. In kind it is functional, organism-based. The method in brief: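 Epimastigotes (one million per assay) were cultured in LIT medium with 10% newborn calf serum and co-incubated with compound. Afterwards, alamarBlue was added and fluorescence was read as a measure of viability.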

In assay [6] the test system is Trypanosoma cruzi. Description: Parasiticidal activity against amastigote stage of Trypanosoma cruzi Tulahuen infected in mouse brain fibroblast assessed as time duration of effect at 10.9 microM preincubated for 5 days followed by another 10 days incubation with fresh compound. It counts as functional.
The test system of assay [7] is Trypanosoma cruzi. Description: Parasiticidal activity against amastigote stage of Trypanosoma cruzi Tulahuen infected in mouse brain fibroblast assessed as time duration of effect at 21.8 microM preincubated for 5 days followed by another 10 days incubation with fresh compound. In kind it is functional.

As to `O=C(Cn1ccnc1[N+](=O)[O-])NCc1ccccc1` [BENZNIDAZOLE], the figures for the Time in the assay with Trypanosoma cruzi [1] and in the assay with Trypanosoma cruzi [2] were 35 days and 53 days, respectively.
In the case of `C=CCN(C)CCCCCCOc1ccc(C(=O)c2ccc(Br)cc2)c(F)c1`, in assay [3], the IC50 came out at 13 nM.
For `C=CCN(C)Cc1ccc(N2CCC(N(C)S(=O)(=O)c3ccc(Cl)cc3)CC2)cc1.Cl.Cl`, the IC50 was 42 nM in assay [3], 16 nM on Lanosterol synthase and 110 nM in the assay with Trypanosoma cruzi [5]. Moreover, the Ratio IC50 in assay [4] is 0.38. Besides, the Time with Trypanosoma cruzi [1] amounted to 62 days; in the assay with Trypanosoma cruzi [2], 80 days.
In the case of `CN(C)CCOc1ccc(OC2CCN(S(=O)(=O)c3ccc(F)cc3)CC2)cc1.Cl`, the half-maximal inhibitory concentration (IC50) in assay [3] was determined as 44 nM; against Lanosterol synthase, 120 nM; in the assay on Trypanosoma cruzi [5] it was 2150 nM. For the same molecule, the Ratio IC50 in assay [4] came to 2.7. For the same molecule, the Time came out at 21 days in the assay on Trypanosoma cruzi [6] and 29 days in the assay with Trypanosoma cruzi [7].
With `CN(C)Cc1ccc(N2CCC(N(C)S(=O)(=O)c3ccc(Cl)cc3)CC2)cc1`, the IC50 stood at 140 nM in assay [3] and 230 nM at Lanosterol synthase. In assay [4], the Ratio IC50 stood at 1.6.

As usually defined, the IC50 is the concentration at which inhibition is half-maximal.
